Data taken from ChEMBL document CHEMBL1130407, “Structure-based design of new constrained cyclic agonists of the cholecystokinin CCK-B receptor” (J Med Chem, 1997).
Non-standard residues stand in square brackets, D forms with d. Residues, ends and D or L forms follow the SMILES beside them. *: point of attachment. NMeNle = CCCC[C@H](NC)C(=O)O; Boc = CC(C)(C)OC(=O)*

How the values were obtained:
[1] = target: T1, Cholecystokinin receptor type A (Cavia porcellus, UniProt Q63931); test: Inhibition of [3H]pCCK-8 binding to Cholecystokinin type A receptor of Guinea pig pancreatic membranes
T1 sequence (Q63931 whole entry): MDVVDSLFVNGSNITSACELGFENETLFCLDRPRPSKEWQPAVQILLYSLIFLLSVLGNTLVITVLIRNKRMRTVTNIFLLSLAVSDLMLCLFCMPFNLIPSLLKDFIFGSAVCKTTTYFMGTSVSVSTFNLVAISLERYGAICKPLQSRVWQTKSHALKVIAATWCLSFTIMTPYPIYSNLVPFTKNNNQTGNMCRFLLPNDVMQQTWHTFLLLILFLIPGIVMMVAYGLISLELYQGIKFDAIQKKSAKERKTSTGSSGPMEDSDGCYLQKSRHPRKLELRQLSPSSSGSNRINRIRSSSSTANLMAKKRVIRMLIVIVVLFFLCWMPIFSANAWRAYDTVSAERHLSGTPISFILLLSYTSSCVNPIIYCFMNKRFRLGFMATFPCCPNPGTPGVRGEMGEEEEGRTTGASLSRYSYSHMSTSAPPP
Summary of the method: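 Guinea pig pancreatic membranes (0.2 mg protein/tube) incubated with 0.1 nM [3H]pCCK8 and varying competitor for 120 min at 25 °C. Buffer: 10 mM Pipes-HCl pH 6.5, 30 mM MgCl2, 0.2 mg/mL bacitracin, 0.2 mg/mL soybean trypsin inhibitor. Filtration read-out; Ki by Cheng–Prusoff; three experiments in triplicate, mean ± SEM.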

[2] = target: T2, Gastrin/cholecystokinin type B receptor (Rattus norvegicus, UniProt P30553); test: Affinity to inhibit [3H]pCCK-8 specific binding on rat brain Cholecystokinin type B receptor expressed in CHO cells; type: cell-based
T2 sequence (P30553 whole entry): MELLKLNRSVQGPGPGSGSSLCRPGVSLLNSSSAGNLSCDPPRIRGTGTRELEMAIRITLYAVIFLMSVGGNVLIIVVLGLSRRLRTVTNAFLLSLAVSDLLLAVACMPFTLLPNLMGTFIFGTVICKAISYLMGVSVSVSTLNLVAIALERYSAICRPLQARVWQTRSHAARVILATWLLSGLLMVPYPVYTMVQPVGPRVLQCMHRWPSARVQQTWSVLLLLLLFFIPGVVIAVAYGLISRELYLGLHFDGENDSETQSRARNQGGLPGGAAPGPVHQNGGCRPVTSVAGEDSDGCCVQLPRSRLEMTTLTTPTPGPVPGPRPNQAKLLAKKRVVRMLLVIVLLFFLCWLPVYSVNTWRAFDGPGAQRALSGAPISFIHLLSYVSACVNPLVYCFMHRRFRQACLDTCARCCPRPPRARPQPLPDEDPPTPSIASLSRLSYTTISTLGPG

[3] = target: T2, Gastrin/cholecystokinin type B receptor; test: Effective concentration for the stimulation of Inositol Phosphate accumulation in CHO cells expressing wild-type Cholecystokinin type B receptor; type: functional, cell-based
[4] = target: T3, Gastrin/cholecystokinin type B receptor (Rattus norvegicus) (UniProt P30553); test: Compound was tested for its ability to stimulate the CCK-B/gastrin receptor by measuring gastric acid output in the anesthetized perfused rat stomach; type: functional, tissue-based
T3 sequence (whole entry): T2 sequence (P30553 whole entry)
Summary of the method: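 Male Sprague–Dawley rats (300 ± 25 g), fasted 18 h with water available, anesthetized with intramuscular urethane (0.6–0.7 mL of 25% solution per 100 g). Compounds in saline given iv by continuous infusion. Gastric secretion collected every 15 min and H+ titrated with 0.01 N NaOH to pH 7. Output expressed as % of baseline; ED50 estimated from dose-response curves.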

Row | SMILES | Ki [1] [nM] | Ki ([2]; cho) [nM] | other results
1 | C[C@]1(Cc2c[nH]c3ccccc23)NC(=O)CCCCCCC[C@@H](C(=O)N[C@@H](CC(=O)O)C(=O)N[C@@H](Cc2ccccc2)C(N)=O)NC1=O | > 10000 | – | –
2 | CCCC[C@@H](C(=O)N[C@@H](CC(=O)O)C(=O)N[C@@H](Cc1ccccc1)C(N)=O)N(C)C(=O)[C@H](Cc1c[nH]c2ccccc12)NC(=O)OC(C)(C)C (Boc-W[NMeNle]DF-NH2) | > 5000 | – | Ki [2]: 8.7 nM; EC50 [3]: 1.5 nM
3 | C[C@]1(Cc2c[nH]c3ccccc23)NC(=O)CCCCSSCC[C@H](C(=O)N[C@@H](CC(=O)O)C(=O)N[C@@H](Cc2ccccc2)C(N)=O)NC1=O | – | – | ED50 [4]: 52 nM/h/kg
4 | C[C@]1(Cc2c[nH]c3ccccc23)NC(=O)CCCCCCCC[C@@H](C(=O)N[C@@H](CC(=O)O)C(=O)N[C@@H](Cc2ccccc2)C(N)=O)NC1=O | 2470 | 23 | EC50 ([3]; cho): 4 nM
5 | C[C@]1(Cc2c[nH]c3ccccc23)NC(=O)CCCCCC[C@@H](C(=O)N[C@@H](CC(=O)O)C(=O)N[C@@H](Cc2ccccc2)C(N)=O)NC1=O | 2880 | 142 | –

The next lines start with results.

Row | Ki [1] [nM] | Ki ([2]; cho) [nM] | SMILES | other results
6 | 36100 | – | CSCC[C@H](NC(=O)[C@@H](N)Cc1c[nH]c2ccccc12)C(=O)N[C@@H](CC(=O)O)C(=O)N[C@@H](Cc1ccccc1)C(N)=O [TETRAGASTRIN] | –
7 | 271 | 80 | C[C@]1(Cc2c[nH]c3ccccc23)NC(=O)CCCCSSCC[C@@H](C(=O)N[C@@H](CC(=O)O)C(=O)N[C@@H](Cc2ccccc2)C(N)=O)NC1=O | EC50 ([3]; cho): 7 nM
8 | 2210 | – | C[C@]1(Cc2c[nH]c3ccccc23)NC(=O)CCCCCCC[C@H](C(=O)N[C@@H](CC(=O)O)C(=O)N[C@@H](Cc2ccccc2)C(N)=O)NC1=O | ED50 [4]: 7.6 nM/h/kg
9 | 2290 | – | C[C@]1(Cc2c[nH]c3ccccc23)NC(=O)CC(=O)NCCCC[C@@H](C(=O)N[C@@H](CC(=O)O)C(=O)N[C@@H](Cc2ccccc2)C(N)=O)NC1=O | –
